The source made the active and inactive calls. The rule behind the calls is not given here.
What was measured:
[1] = target: T1, Prostaglandin G/H synthase 1 (Ovis aries, UniProt P05979); assay: Inhibition of ovine COX1 using arachidonic acid as substrate incubated for 10 mins prior to substrate addition measured after 2 mins by spectrophotometry
T1 sequence (P05979 whole entry): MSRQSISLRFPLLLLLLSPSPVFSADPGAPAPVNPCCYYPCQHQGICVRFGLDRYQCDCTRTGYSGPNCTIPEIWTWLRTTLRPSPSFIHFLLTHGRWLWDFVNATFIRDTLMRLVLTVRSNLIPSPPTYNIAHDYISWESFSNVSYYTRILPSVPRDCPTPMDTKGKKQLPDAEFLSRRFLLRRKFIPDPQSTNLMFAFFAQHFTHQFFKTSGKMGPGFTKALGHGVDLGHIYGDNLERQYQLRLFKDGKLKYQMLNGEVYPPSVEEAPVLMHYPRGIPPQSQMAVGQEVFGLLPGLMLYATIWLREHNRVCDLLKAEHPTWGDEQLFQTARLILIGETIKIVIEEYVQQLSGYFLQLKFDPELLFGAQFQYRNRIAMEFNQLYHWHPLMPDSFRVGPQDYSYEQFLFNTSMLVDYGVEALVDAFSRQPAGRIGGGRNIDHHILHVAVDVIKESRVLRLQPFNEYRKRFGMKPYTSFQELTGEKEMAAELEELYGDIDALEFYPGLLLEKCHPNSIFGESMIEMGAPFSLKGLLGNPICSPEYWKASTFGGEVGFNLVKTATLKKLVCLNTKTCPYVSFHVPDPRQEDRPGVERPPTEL
In short: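 Ovine COX-1 with heme, preincubated 10 min at 37 °C with inhibitor at 10^-3 to 10^-6 M. Arachidonic acid reaction for 2 min, stopped with 1 M HCl, then stannous chloride. Prostaglandin quantified by competitive EIA with AChE tracer, Ellman's reagent read at 420 nm. Heat-inactivated enzyme for background. Run in duplicate; IC50 fitted from % inhibition against concentration.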

Mus musculus [2] = assay: Antinociceptive activity in Swiss albino mouse assessed as reduction in capsaicin-induced paw licking at 5 mg/kg, ip administered 30 mins prior to capsaicin-challenge; format: functional, organism-based; parameters: dose 5 mg/kg
In short: (§1)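 Swiss albino mice (25–35 g) of either sex, acclimatized at least 1 h, each used once; groups of 6. Treatments given ip 30 min before intraplantar capsaicin (1.6 µg in 20 µL) into right hind paw; saline (0.5 mL) control, diclofenac 25 mg/kg reference, test doses 5 or 10 mg/kg. Time spent paw licking and twitching recorded over 10 min per animal.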

Mus musculus [3] = assay: Antinociceptive activity in Swiss albino mouse assessed as reduction in capsaicin-induced paw licking at 10 mg/kg, ip administered 30 mins prior to capsaicin-challenge; format: functional, organism-based; parameters: dose 10 mg/kg; in short: as §1
[4] = target: T2, Prostaglandin G/H synthase 2 (Homo sapiens) (UniProt P35354); assay: Inhibition of human recombinant COX2 using arachidonic acid as substrate at 10^-8 to 10^-5 M incubated for 10 mins prior to substrate addition measured after 2 mins by spectrophotometry
T2 sequence (whole entry): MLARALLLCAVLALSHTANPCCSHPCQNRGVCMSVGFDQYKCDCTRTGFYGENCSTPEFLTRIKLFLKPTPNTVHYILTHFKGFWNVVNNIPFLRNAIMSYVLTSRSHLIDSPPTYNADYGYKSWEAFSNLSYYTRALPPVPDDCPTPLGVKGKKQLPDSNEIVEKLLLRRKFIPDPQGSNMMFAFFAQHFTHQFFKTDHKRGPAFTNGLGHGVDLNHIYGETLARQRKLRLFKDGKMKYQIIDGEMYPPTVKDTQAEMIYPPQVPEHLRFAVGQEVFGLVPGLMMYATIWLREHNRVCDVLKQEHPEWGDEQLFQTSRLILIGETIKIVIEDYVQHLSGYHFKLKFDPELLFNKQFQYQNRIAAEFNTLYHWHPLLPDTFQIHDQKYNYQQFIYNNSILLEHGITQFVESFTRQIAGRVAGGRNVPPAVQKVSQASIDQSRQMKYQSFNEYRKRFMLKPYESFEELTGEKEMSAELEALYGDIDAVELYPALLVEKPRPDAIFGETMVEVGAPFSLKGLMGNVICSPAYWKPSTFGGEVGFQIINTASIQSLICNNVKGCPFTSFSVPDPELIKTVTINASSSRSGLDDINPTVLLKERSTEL
In short: (§2)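 Human recombinant COX-2 or ovine COX-1 with heme in reaction buffer, preincubated with inhibitor 10 min at 37 °C. Arachidonic acid then added for 2 min, stopped with 1 M HCl, followed by stannous chloride. Prostaglandin measured by AChE-tracer EIA, 18 h at room temperature, Ellman's development, absorbance at 420 nm. Boiled enzyme as background. Duplicates; IC50 from % inhibition versus concentration plot.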

[5] = target: T3, Prostaglandin G/H synthase 1 (Ovis aries) (UniProt P05979); assay: Inhibition of ovine COX1 using arachidonic acid as substrate at 10^-8 to 10^-5 M incubated for 10 mins prior to substrate addition measured after 2 mins by spectrophotometry; in short: as §2
T3 sequence (whole entry): T1 sequence (P05979 whole entry)

Mus musculus [6] = assay: Antinociceptive activity in Swiss albino mouse assessed as reduction in capsaicin-induced paw licking at 25 mg/kg, ip administered 30 mins prior to capsaicin-challenge; format: functional, organism-based; parameters: dose 25 mg/kg; in short: as §1

SMILES | IC50 [1] | Activity (Mus musculus [2]) | Activity (Mus musculus [3]) | inhibition [4] | inhibition [5] | Activity (Mus musculus [6])
CC1=NN(c2cccc(Cl)c2)C(=O)/C1=C\c1cn(CCCCOc2cc(O)c3c(=O)cc(-c4ccccc4)oc3c2)c2ccccc12 | 90 µM | Active | Active | – | – | –
O=C1Nc2ccccc2/C1=C/c1cn(CCCOc2cc(O)c3c(=O)cc(-c4ccccc4)oc3c2)c2ccccc12 | 102 µM | inactive | inactive | – | – | –
CC1=NN(c2cccc(Cl)c2)C(=O)/C1=C\c1cn(CCCOc2cc(O)c3c(=O)cc(-c4ccccc4)oc3c2)c2ccccc12 | 118 µM | inactive | Active | – | – | –
O=c1cc(-c2ccccc2)oc2cc(O)cc(O)c12 [CHRYSIN] | 39.3 µM | – | – | – | – | –
O=C1/C(=C\c2cn(CCCCOc3cc(O)c4c(=O)cc(-c5ccccc5)oc4c3)c3ccccc23)c2ccccc2N1c1c(Cl)cccc1Cl | – | – | – | inactive | inactive | –
O=C1Nc2ccccc2/C1=C/c1cn(CCCCOc2cc(O)c3c(=O)cc(-c4ccccc4)oc3c2)c2ccccc12 | – | – | – | inactive | inactive | –
O=C(O)Cc1ccccc1Nc1c(Cl)cccc1Cl | – | – | – | – | – | Active
O=C1/C(=C\c2cn(CCCOc3cc(O)c4c(=O)cc(-c5ccccc5)oc4c3)c3ccccc23)c2ccccc2N1c1c(Cl)cccc1Cl | 115 µM | Active | Active | – | – | –

Reference: ChEMBL document CHEMBL3098023, “Rationally designed hybrid molecules with appreciable COX-2 inhibitory and anti-nociceptive activities” (Bioorg Med Chem Lett, 2014)
